# High-throughput results (PubChem BioAssay)
# Compounds with a hit are over-represented: about 3.5% of the library has one in this group of screens.
# TCR CD3 inh = inhibitors of human TCR-CD3 interaction; TAMRA-labeled TCR probe fluorescence, biochemical; inhibition, % at 9.4 µM; actives 0.37% (n = 360,000); in the data active means inhibition above about 19%;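 further: recombinant mutant TCR 2C K166C tagged with TAMRA read by polarization; 0% = receptor in buffer alone and 100% = receptor with positive control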
# HTRA1 inh = inhibitors of human serine peptidase HTRA1; Q92743; recombinant HTRA1, FP-rhodamine activity-based probe, fluorescence polarization; inhibition, % at 5.96 µM; actives 0.5% (n = 340,000); in the data active means inhibition above about 36%;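 further: 0% = enzyme with DMSO and 100% = wells lacking enzyme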
# SIAE inh = human SIAE inhibition, primary screen; inhibition, % at 9.66 µM; SIAE FP-Rh probe binding, fluorescence polarization; AID 1053197; Q9HAT2; actives 0.69% (n = 370,000);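 active means inhibition above a cutoff: mean of compounds within the control limits plus 3 SD of those, cut at about 17% in these data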;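 further: 0% = plate median of compound wells and 100% = probe without SIAE protein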
# ABHD4 inh = inhibitors of mouse ABHD4; Q8VD66; inhibition, % at 8.92 µM; actives 0.54% (n = 370,000); purified mABHD4, FP-Rh probe fluorescence polarization;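 active means inhibition exceeding the mean over every tested compound plus 3 SD, cut at about 30% in these data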;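 further: 0% = plate median of compound wells and 100% = S159A mutant with DMSO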
# Target sequence (Q8VD66 whole entry, looked up): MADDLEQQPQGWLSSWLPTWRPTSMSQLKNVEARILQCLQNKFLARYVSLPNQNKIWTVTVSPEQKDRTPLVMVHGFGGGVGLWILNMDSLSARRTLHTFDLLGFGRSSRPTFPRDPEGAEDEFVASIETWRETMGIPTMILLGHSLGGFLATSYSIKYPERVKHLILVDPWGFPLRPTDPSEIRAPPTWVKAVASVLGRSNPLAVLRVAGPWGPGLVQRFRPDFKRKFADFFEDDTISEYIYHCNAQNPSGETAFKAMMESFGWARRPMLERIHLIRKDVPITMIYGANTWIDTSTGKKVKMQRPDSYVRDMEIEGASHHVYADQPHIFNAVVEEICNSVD
#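 System: mouse ABHD4 enzyme, wild type / Medium: HEPES pH 7.0, NaCl, Pluronic buffer / Reagent: FP-Rh activity-based fluorescent probe / Control set: S159A mutant high control, sample median low control / Detection: fluorescence polarization with parallel and perpendicular emission, 525/598 nm / Schedule: 45 min + 60 min at 25 °C / Compound dosing: 8.92 µM, single dose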
# PRMT1 FP inh = inhibitors of human PRMT1. inhibition, % at 2.79 µM. recombinant PRMT1, activity-based probe fluorescence polarization. actives 1.3% (n = 370,000). Q99873. AID 652257;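 active means inhibition above about 21% made by adding two undisclosed values, limit read from the data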
# Target sequence (Q99873 whole entry, looked up): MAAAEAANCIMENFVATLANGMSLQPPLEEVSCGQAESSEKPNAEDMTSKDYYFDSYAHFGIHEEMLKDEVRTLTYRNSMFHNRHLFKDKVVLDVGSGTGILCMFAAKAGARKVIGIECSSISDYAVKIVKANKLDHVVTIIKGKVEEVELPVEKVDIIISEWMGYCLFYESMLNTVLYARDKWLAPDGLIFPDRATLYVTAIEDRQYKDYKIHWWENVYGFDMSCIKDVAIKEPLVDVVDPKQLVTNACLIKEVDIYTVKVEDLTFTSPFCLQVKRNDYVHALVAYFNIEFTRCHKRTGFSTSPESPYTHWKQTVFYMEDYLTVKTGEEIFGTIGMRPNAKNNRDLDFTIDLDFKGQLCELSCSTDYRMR
# rCAG RNA binder = binds r(CAG) RNA repeats. inhibition, % at 3 µM. r(CAG) RNA repeat, TO-PRO-1 dye displacement fluorescence. actives 1.3% (n = 370,000);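 active means inhibition above the plate cutoff, the mean of all test compounds on that plate plus 3 SD, cut at about 35% in these data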;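 further: 0% = DMSO alone and 100% = 100 µM mitoxantrone as full dye displacement; higher means more dye released from RNA so lower well fluorescence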
# rCAG binder conf = r(CAG) RNA repeat binding, confirmation. shares compounds with rCAG RNA binder. TO-PRO-1 dye displacement fluorescence. inhibition, % at 3 µM. actives 70% (n = 4,300);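 active means inhibition above a per-plate cutoff, the mean inhibition of sample wells plus 3 SD, cut at about 35% in these data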;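 further: loss of TO-PRO-1 fluorescence as compound displaces dye from 1x1 AA loop RNA; 0% = DMSO only wells and 100% = 100 µM mitoxantrone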
# DNA CAG counter = disrupts DNA CAG TO-PRO-1 complex, flagging rCAG hits. d(CAG) DNA oligo TO-PRO-1 dye displacement, fluorescence. inhibition, % at 3 µM. AID 652068. shares compounds with rCAG RNA binder. actives 94% (n = 4,300);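 active means inhibition above its plate's cutoff, the mean test-well inhibition plus 3 SD, cut at about 4.8% in these data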;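 further: 0% = DNA dye mix with DMSO and 100% = 100 µM mitoxantrone; hits displace the dye from DNA and so lower well fluorescence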
# dCAG dye DR = disrupts DNA CAG TO-PRO-1 complex in dose response. shares compounds with rCAG RNA binder. DNA CAG/GTC duplex TO-PRO-1 dye displacement fluorescence. IC50, µM. actives 20% (n = 250). AID 686960; in the data active means IC50 below about 10 µM
# PRMT1 confirm = PRMT1 (human) inhibition, FP confirmation; shares compounds with PRMT1 FP inh; recombinant His-PRMT1, activity-based probe fluorescence polarization; inhibition, % at 2.79 µM; actives 42% (n = 3,300); AID 687036;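 active means mean inhibition across replicates above the hit cutoff derived for the earlier primary screen, cut at about 22% in these data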
# mABHD4 conf = ABHD4 (mouse) inhibition, FP confirmation. shares compounds with ABHD4 inh. purified mABHD4, FP-Rh probe fluorescence polarization. inhibition, % at 8.92 µM. actives 55% (n = 1,800). AID 720658;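 active means mean inhibition across replicates above the hit cutoff set in the primary screen, cut at about 30% in these data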;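 further: 0% = wild-type ABHD4 with DMSO and 100% = catalytically dead S159A mutant with DMSO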
# * hit, by the source's call; i = inactive; . = no result given.
SMILES,TCR CD3 inh,HTRA1 inh,SIAE inh,ABHD4 inh,PRMT1 FP inh,rCAG RNA binder,rCAG binder conf,DNA CAG counter,mABHD4 conf,others
COc1cc(/C=C/C(=O)O)cc(S(=O)(=O)Nc2cc(Cl)c(Cl)cc2Cl)c1OC,6,-11,2,32*,2,65*,37*,7.4*,35*,
N#C/C(=C\c1ccc(O)c([N+](=O)[O-])c1)c1nc2ccccc2s1,14,17,-50,30*,5,88*,82*,43*,71*,
Cc1ccc2c(c1)c(N=Nc1cccc(C(=O)O)c1)c(O)n2C,1,-1,-4,31*,3,38*,56*,12*,45*,dCAG dye DR=i
CCCCN1Cc2c(nc3cc(-c4ccco4)[nH]n3c2=O)C1=O,-1,11,-1,35*,56*,66*,9,2,1,PRMT1 confirm=18
C/C(=N/NC(=O)c1cccnc1)c1cccc(O)c1,.,.,9,-1,2,-1,.,.,.,
C[C@H]1[C@H](NC(=O)c2ccc(Cl)c(Cl)c2)CC[C@@]23CCCN2C(=O)CCC[C@@H]13,.,.,7,2,0,.,.,.,.,
CC(C)(C)N(NC(=O)NCCCl)C(=O)c1ccccc1Cl,.,.,-5,-1,-2,2,.,.,.,
Cc1ccc(S(=O)(=O)/N=C2/C=C(Sc3ncn[nH]3)C(=O)c3ccccc32)cc1,.,22,.,.,.,.,.,.,.,
COc1ccccc1NS(=O)(=O)c1ccc(N/N=C/c2ccccc2OCC(=O)O)c([N+](=O)[O-])c1,-4,25,-6,60*,6,92*,90*,67*,61*,
COc1cc(Cl)ccc1OCc1cc(C(=O)N2C[C@H]3CC[C@H]2C3)no1,4,-2,12,-2,1,-5,.,.,.,
C/C(=N\Nc1ccc(C(=O)O)cc1)c1ccc2c(c1)Nc1ccccc1S2,0,35,16,43*,3,39*,86*,59*,77*,
O=C1OC(c2ccccc2)(c2cc(Br)c(O)c(Br)c2)c2ccccc21 (stereo unspecified),6,-7,-1,35*,0,50*,57*,16*,32*,
COc1ccc(CN(CCN2CCOCC2)C(=O)c2cc(F)ccc2F)cc1OC,.,.,2,-1,-4,0,.,.,.,
O=C(CCCN1C(=O)/C(=C/c2ccco2)SC1=S)Nc1ccccc1C(=O)O,4,5,7,32*,55*,88*,83*,49*,-26,PRMT1 confirm=29*
C=CCN1[C@H](C)COc2cccc(F)c2S1(=O)=O,.,.,-1,-11,4,2,.,.,.,
COC(=O)[C@]12C[C@H](CC(=O)N3CCN(C(=O)C4CC4)CC3)C(=O)N(CCc3ccc(OC)c(OC)c3)C1=C[C@H](C(C)C)O[C@@H]2C1CC1,.,.,2,1,0,-1,.,.,.,
O=C(O)c1ccc(N/N=C/c2ccc(C(F)(F)F)cc2)cc1,4,-6,0,11,9,19,.,.,.,
COc1ccc(Cl)cc1/C=C1/C(=O)ON=C1C,-8,3,7,-4,-1,1,.,.,.,
COc1ccc(-c2csc(NS(=O)(=O)c3ccc([N+](=O)[O-])cc3)n2)cc1,2,4,7,37*,1,70*,57*,23*,34*,
O=C(NNC(=O)c1ccc2c(=O)n3c(nc2c1)CCC3)c1ccc(Cl)cc1,4,1,3,-4,-2,1,.,.,.,
CC(=O)N1N=C(c2cccs2)CC1c1ccco1 (stereo unspecified),14,5,1,-3,-3,2,.,.,.,
O=C(O)c1cc(NN=C2c3ccccc3-c3ccccc32)ccc1Cl,7,-17,2,39*,6,93*,81*,50*,45*,
O=C(Nc1cc([N+](=O)[O-])ccc1O)c1ccc2c(c1)C(=O)N(Cc1ccco1)C2=O,13,4,2,38*,8,83*,64*,25*,51*,
COc1cc(C2c3sc(=O)[nH]c3SC3C(=O)N(c4ccc(Br)cc4)C(=O)C32)ccc1O (stereo unspecified),5,0,-2,34*,8,38*,23,8.2*,15,
CCOc1ccc2[nH]c(C(=O)N/N=C/c3ccc(OC)cc3)cc2c1,1,-14,0,-7,2,14,.,.,.,
SMILES,TCR CD3 inh,HTRA1 inh,SIAE inh,ABHD4 inh,PRMT1 FP inh,rCAG RNA binder,rCAG binder conf,DNA CAG counter,mABHD4 conf,others
O=C(CSc1nnc(COc2ccccc2)n1Cc1ccco1)Nc1ccc(OCc2ccccc2)cc1,.,.,-4,2,11,7,.,.,.,
C/C(=N\Nc1cccc(C(=O)O)c1)c1ccc(Cl)s1,-2,-3,-6,40*,42*,42*,21,4,45*,PRMT1 confirm=10
C/C(=N/Nc1ccccc1[N+](=O)[O-])c1ccc([N+](=O)[O-])cc1,-4,0,4,-6,0,-1,.,.,.,
COc1ccc(/C=N/Nc2snc(SC)c2C#N)cc1OC,1,2,-4,35*,7,50*,36*,11*,34*,
O=C1/C(=C2\C(=O)N(Cc3ccc(F)cc3)c3ccccc32)SC(=S)N1CCS(=O)(=O)O,-8,-6,14,76*,9,75*,83*,47*,100*,
CC(=O)Nc1ccc(Nc2nc3ccccc3nc2NS(=O)(=O)c2ccc(Cl)c([N+](=O)[O-])c2)cc1,4,32,16,49*,4,91*,93*,76*,68*,
COC(=O)CNC(=O)C1Nc2ccc(OC(F)(F)F)cc2C2C=CCC12 (stereo unspecified),-1,27,5,47*,37*,39*,1,0,-4,PRMT1 confirm=2
O=C(Cn1c(=O)c2cccn2c2cccnc21)NCCCN1CCN(c2ccccc2)CC1,.,.,6,0,-5,.,.,.,.,
O=C(/C=C/NNC(=O)c1ccccc1)c1ccc(Br)cc1,-1,18,1,-9,2,14,.,.,.,
Cc1ccc(C(=O)NNC(=S)NC(=O)c2ccco2)cc1,10,5,2,0,-3,2,.,.,.,
